Converted amounts (≈) assume the structure as drawn.
Legend:
Staphylococcus aureus [1] = assay: Minimum inhibitory concentration against Staphylococcus aureus H 228; format: functional
How it was run: (§1)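 Tested by microtitration against a panel of 10 Gram-positive and Gram-negative organisms. MIC is reported in μg/mL.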

Mus musculus [2] = assay: In vivo antibacterial activity against Escherichia coli after following subcutaneous administration; format: functional; conditions: sc, read-out: PD50
How it was run: (§2)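 Acute lethal systemic infection in female Charles River CD-1 mice. Compound given orally or subcutaneously. Potency expressed as median protective dose (PD50, mg/kg), the dose preventing death in 50% of animals.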

Providencia rettgeri = assay: Minimum inhibitory concentration against M1771 strain of Providencia rettgeri; format: functional; how it was run: as §1
Enterococcus faecalis = assay: Minimum inhibitory concentration against Streptococcus faecalis MGH-2; format: functional; how it was run: as §1
Klebsiella pneumoniae = assay: Minimum inhibitory concentration against Klebsiella pneumoniae MGH-2; format: functional; how it was run: as §1
Enterobacter cloacae = assay: Minimum inhibitory concentration against Enterobacter cloacae MA 2646; format: functional
Mus musculus [3] = assay: In vivo antibacterial activity against Escherichia coli after following oral administration; format: functional; conditions: read-out: PD50; how it was run: as §2
Staphylococcus aureus [4] = assay: Minimum inhibitory concentration against Staphylococcus aureus UC-76; format: functional; how it was run: as §1
Mus musculus [5] = assay: In vivo antibacterial activity against Streptococcus pyogenes after following subcutaneous administration; format: functional; conditions: sc, read-out: PD50; how it was run: as §2
Escherichia coli = assay: Minimum inhibitory concentration against Escherichia coli Vogel; format: functional; how it was run: as §1
Streptococcus pneumoniae = assay: Minimum inhibitory concentration tested against Streptococcus pneumoniae SV-1; format: functional; how it was run: as §1
Streptococcus pyogenes = assay: Minimum inhibitory concentration against Streptococcus pyogenes C203; format: functional; how it was run: as §1
Mus musculus [6] = assay: In vivo antibacterial activity against Streptococcus pyogenes after following oral administration; format: functional; conditions: read-out: PD50; how it was run: as §2
Pseudomonas aeruginosa = assay: Minimum inhibitory concentration against U1-18 cell line from Pseudomonas aeruginosa; format: functional; how it was run: as §1
V79 = assay: Clonogenic cytotoxicity against Hamster V-79 cells; format: cell-based; conditions: Cricetulus griseus
[7] = The no effect dose (NED) for phototoxicity in mouse; format: organism-based; conditions: in vivo, read-out: NED
How it was run: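 Female CD-1 mice were depilated and dosed orally, with five animals per dose plus controls. After each dose the mice were exposed to UVA for 3 h. This was repeated daily for 4 days. Any redness or erythema relative to control was scored positive. The value is the highest dose producing no effect, in mg/kg.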

Structure (SMILES) | MIC (Staphylococcus aureus [1]) [µg/mL] | ED50 (Mus musculus [2]) [mg/kg] | MIC (Providencia rettgeri) [µg/mL] | MIC (Enterococcus faecalis) [µg/mL] | MIC (Klebsiella pneumoniae) [µg/mL] | MIC (Enterobacter cloacae) [µg/mL] | ED50 (Mus musculus [3]) [mg/kg] | MIC (Staphylococcus aureus [4]) [µg/mL] | ED50 (Mus musculus [5]) [mg/kg] | MIC (Escherichia coli) [µg/mL] | MIC (Streptococcus pneumoniae) [µg/mL] | MIC (Streptococcus pyogenes) [µg/mL] | ED50 (Mus musculus [6]) [mg/kg] | MIC (Pseudomonas aeruginosa) [µg/mL] | IC50 (V79) [µg/mL] | NOAEL [7] [mg/kg]
NCC1CCN(c2c(F)cc3c(=O)c(C(=O)O)cn(C4CC4)c3c2Cl)C1 (configuration not stated) | 0.003 (≈ 0.0079 µM) | 1 | 0.05 (≈ 0.132 µM) | 0.006 (≈ 0.0158 µM) | 0.05 (≈ 0.132 µM) | 0.025 (≈ 0.0658 µM) | 33 | 0.003 (≈ 0.0079 µM) | 0.2 | 0.025 (≈ 0.0658 µM) | 0.003 (≈ 0.0079 µM) | 0.003 (≈ 0.0079 µM) | 5 | 0.4 (≈ 1.05 µM) |  | 
NCC1CCN(c2cc3c(cc2F)c(=O)c(C(=O)O)cn3C2CC2)C1 (configuration not stated) | 0.05 (≈ 0.145 µM) | 2 | 0.2 (≈ 0.579 µM) | 0.05 (≈ 0.145 µM) | 0.1 (≈ 0.29 µM) | 0.1 (≈ 0.29 µM) | > 100 | 0.006 (≈ 0.0174 µM) | 4 | 0.05 (≈ 0.145 µM) | 0.013 (≈ 0.0376 µM) | 0.013 (≈ 0.0376 µM) | > 100 | 0.8 (≈ 2.32 µM) |  | 
NCC1CCN(c2nc3c(cc2F)c(=O)c(C(=O)O)cn3C2CC2)C1 (configuration not stated) | 0.1 (≈ 0.289 µM) | 1 | 0.4 (≈ 1.15 µM) | 0.025 (≈ 0.0722 µM) | 0.1 (≈ 0.289 µM) | 0.1 (≈ 0.289 µM) | 17 | 0.003 (≈ 0.00866 µM) | 4 | 0.05 (≈ 0.144 µM) | 0.1 (≈ 0.289 µM) | 0.025 (≈ 0.0722 µM) | 39 | 0.2 (≈ 0.577 µM) | 42 (≈ 121 µM) | 
NC1CCN(c2c(F)cc3c(=O)c(C(=O)O)cn(C4CC4)c3c2F)C1 (configuration not stated) | 0.05 (≈ 0.143 µM) | 0.2 | 0.05 (≈ 0.143 µM) | 0.05 (≈ 0.143 µM) | 0.025 (≈ 0.0716 µM) | 0.025 (≈ 0.0716 µM) | 1 | 0.025 (≈ 0.0716 µM) | 2 | 0.013 (≈ 0.0372 µM) | 0.05 (≈ 0.143 µM) | 0.05 (≈ 0.143 µM) | 8 | 0.1 (≈ 0.286 µM) |  | 3
COc1c(N2CCC(CN)C2)c(F)cc2c(=O)c(C(=O)O)cn(C3CC3)c12 (configuration not stated) | 0.025 (≈ 0.0666 µM) |  | 0.1 (≈ 0.266 µM) | 0.013 (≈ 0.0346 µM) | 0.1 (≈ 0.266 µM) | 0.05 (≈ 0.133 µM) |  | 0.003 (≈ 0.00799 µM) | 0.6 | 0.05 (≈ 0.133 µM) | 0.003 (≈ 0.00799 µM) | 0.003 (≈ 0.00799 µM) | 11 | 0.8 (≈ 2.13 µM) |  | 
CC(C)(N)[C@@H]1CCN(c2c(F)cc3c(=O)c(C(=O)O)cn(C4CC4)c3c2Cl)C1.Cl | 0.006 | 1 | 0.2 | 0.013 | 0.1 | 0.05 | 8 | 0.003 | 0.1 | 0.05 | 0.003 | 0.003 | 2 | 0.8 | < 8 | 
CC(C)(N)[C@@H]1CCN(c2nc3c(cc2F)c(=O)c(C(=O)O)cn3-c2ccc(F)cc2F)C1.Cl | 0.05 |  | 0.8 | 0.1 | 0.4 | 0.2 |  | 0.025 |  | 0.2 | 0.05 | 0.05 |  | 3.1 |  | 
COc1c(N2CC[C@@H](C(C)(C)N)C2)c(F)cc2c(=O)c(C(=O)O)cn(C3CC3)c12.Cl | 0.013 | 3 | 0.4 | 0.013 | 0.2 | 0.1 | 26 | 0.003 | 0.6 | 0.1 | 0.003 | 0.003 | 2 | 1.6 | 18 | 
CC(C)(N)[C@@H]1CCN(c2cc3c(cc2F)c(=O)c(C(=O)O)cn3C2CC2)C1.Cl | 0.05 | 2 | 0.2 | 0.025 | 0.1 | 0.05 | 18 | 0.006 | 1 | 0.05 | 0.003 | 0.003 | 20 | 0.8 | 190 | 
CC(C)(N)[C@H]1CCN(c2cc3c(cc2F)c(=O)c(C(=O)O)cn3C2CC2)C1.Cl | 0.4 |  | 1.6 | 0.4 | 0.8 | 0.4 |  | 0.1 | 13 | 0.4 | 0.2 | 0.2 | > 100 | 3.1 |  | 
CC(C)(N)[C@H]1CCN(c2nc3c(cc2F)c(=O)c(C(=O)O)cn3-c2ccc(F)cc2F)C1.Cl | 0.4 |  | 1.6 | 0.4 | 0.8 | 0.4 |  | 0.1 |  | 0.4 | 0.4 | 0.4 |  | 3.1 |  | 
COc1c(N2CC[C@H](C(C)(C)N)C2)c(F)cc2c(=O)c(C(=O)O)cn(C3CC3)c12.Cl | 0.05 |  | 0.8 | 0.05 | 0.4 | 0.2 |  | 0.013 | 3 | 0.2 | 0.025 | 0.025 | 29 | 3.1 | > 500 | 
CC(C)(N)[C@H]1CCN(c2c(F)cc3c(=O)c(C(=O)O)cn(C4CC4)c3c2Cl)C1.Cl | 0.025 | 4 | 0.4 | 0.05 | 0.2 | 0.1 | 27 | 0.013 | 4 | 0.1 | 0.013 | 0.025 | 13 | 1.6 |  | 
NCC1CCN(c2nc3c(cc2F)c(=O)c(C(=O)O)cn3-c2ccc(F)cc2F)C1 (configuration not stated) | 0.05 (≈ 0.12 µM) |  | 0.2 (≈ 0.478 µM) | 0.025 (≈ 0.0598 µM) | 0.1 (≈ 0.239 µM) | 0.05 (≈ 0.12 µM) |  | 0.013 (≈ 0.0311 µM) |  | 0.05 (≈ 0.12 µM) | 0.025 (≈ 0.0598 µM) | 0.025 (≈ 0.0598 µM) |  | 0.4 (≈ 0.956 µM) |  | 
O=C(O)c1cn(C2CC2)c2cc(N3CCNCC3)c(F)cc2c1=O [CIPROFLOXACIN] | 3.1 (≈ 9.36 µM) | 0.3 | 0.1 (≈ 0.302 µM) | 0.8 (≈ 2.41 µM) | 0.05 (≈ 0.151 µM) |  | 1 | 0.2 (≈ 0.604 µM) | 19 |  | 1.6 (≈ 4.83 µM) | 0.8 (≈ 2.41 µM) | 180 | 0.4 (≈ 1.21 µM) |  | > 100
